Assay results taken from ChEMBL document CHEMBL1154810, “Synthesis, characterization and biocidal activity of new organotin complexes of 2-(3-oxocyclohex-1-enyl)benzoic acid” (Eur J Med Chem, 2010).
Values after ≈ are worked out from the molar mass of the structure shown.

How the values were obtained:
[1] = system: Candida albicans; assay: Antimicrobial activity against Candida albicans ATCC 18804 after 48 hrs; type: functional; conditions: ATCC 18804, 48 h
Outline: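 Broth microdilution MIC per NCCLS M27-A in RPMI 1640. Yeasts were pre-grown on Sabouraud medium, 24 h for C. albicans and 48 h for C. neoformans. Compound solution was added to wells, then incubated 37 °C for 48 h. Ketoconazol was the positive control and DMSO 1 and 2% in RPMI the negative controls. Triplicate runs. MIC was the lowest concentration giving an optically clear well, judged visually against the drug-free growth control.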

[2] = system: HEK293; assay: Cytotoxicity against HEK293 cells after 24 hrs by MTT assay; type: cell-based, Homo sapiens

Compound | MIC [1] [µM] | IC50 [2] [nM]
CC(=O)N1CCN(c2ccc(OCC3COC(Cn4ccnc4)(c4ccc(Cl)cc4Cl)O3)cc2)CC1 (configuration not stated) [KETOCONAZOLE] | 0.24 (≈ 0.128 µg/mL) | 
CHLOROTRIMETHYLSTANNANE |  | 8
CHLOROTRIPHENYLSTANNANE |  | 10
DIBUTYLDICHLOROSTANNANE |  | 30
DICHLORODIMETHYLSTANNANE |  | 10
DICHLORODIPHENYLSTANNANE |  | 50
TRIBUTYLCHLOROSTANNANE |  | 40
